RanGTP-Imp inh = inhibitors of RanGTP-importin-beta interaction, primary screen, biochemical, FRET, CFP-Ran, YFP-importin-beta, homogeneous; cell-free CFP-Ran/YFP-importin-beta FRET ratio; inhibition, % (test concentration not listed); actives 1.1% (n = 300,000); AID 2216;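 active = more than half of the replicate wells show a fall in the fluorescence ratio signal beyond about 16%, limit read from the data, passing the limit was not always enough; inconclusive = exactly half of the replicate wells pass the set limit; inactive = fewer than half of replicates pass the limit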;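 also: 0% = DMSO wells and 100% = Ran loaded with GDP instead of GTP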
AI-2 QS mod = Vibrio harveyi AI-2 quorum sensing modulation. Vibrio harveyi JMH597 AI-2 luminescence/OD600 ratio, 9 h; stronger effect = lower value; strain lacks LuxN and CqsS sensors; 0 = neutral-control median. activity change, % at 7.5 µM. actives 0.4% (n = 300,000). AID 2094; in the data active = activity change below about -75%, passing the limit was not always enough; inconclusive = no clear call, values can overlap the other calls;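 also: luminescence divided by OD600 gain over 9 h not by final OD600 alone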
proKLK7 act = activators of human kallikrein-7 zymogen | P49862 | purified proKLK7, EDANS-DABCYL substrate fluorescence; 100% is mature enzyme control, 0% vehicle | activation, % at 7 µM | actives 0.9% (n = 370,000);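 active = activation above the mean of all tested compounds plus 3 SD, computed per campaign excluding outliers beyond control limits, cut at about 13% in these data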
Wee1 stabilizer = blocks degradation of human Wee1 kinase; P30291; actives 1.2% (n = 220,000); reporter increase, % at 5 µM; HeLa Luc-Wee1K328M stability, luciferase luminescence; 100% = proteasome inhibitor MG132 effect; AID 1321;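 active = activation above the mean of all tested compounds plus 3 SD, set per screening run, cut at about 8.8% in these data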;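 also: cells exposed to compound for 20 h before luminescence read; 0% = DMSO alone and 100% = MG132 at 30 µM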
Runt-CBFb FRET = blocks binding of human RUNX1 Runt domain to CBFb; inhibition, % at 20 µM; Q01196+Q13951; actives 0.46% (n = 220,000); Cerulean-Runt/Venus-CBFb FRET ratio 530/480, 1 h;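 active = inhibition over about 50% at 20 µM in the single-dose screen, limit read from the data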;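 also: 0% = DMSO wells and 100% = excess unlabeled CBFb competitor control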
Target sequence (Q01196 whole entry, looked up, the tested form may be a part): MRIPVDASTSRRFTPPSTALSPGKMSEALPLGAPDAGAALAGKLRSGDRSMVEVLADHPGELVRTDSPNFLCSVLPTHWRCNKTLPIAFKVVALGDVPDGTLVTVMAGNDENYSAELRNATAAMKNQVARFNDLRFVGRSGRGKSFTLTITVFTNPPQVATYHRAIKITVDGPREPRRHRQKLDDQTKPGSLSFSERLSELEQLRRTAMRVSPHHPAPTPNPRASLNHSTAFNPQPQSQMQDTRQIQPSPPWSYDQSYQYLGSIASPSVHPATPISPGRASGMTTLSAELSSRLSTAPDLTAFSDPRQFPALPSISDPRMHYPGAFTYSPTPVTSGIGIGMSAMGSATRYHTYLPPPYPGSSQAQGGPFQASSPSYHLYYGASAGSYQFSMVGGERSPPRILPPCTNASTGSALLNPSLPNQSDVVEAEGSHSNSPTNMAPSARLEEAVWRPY
Target sequence (Q13951 whole entry, looked up, the tested form may be a part): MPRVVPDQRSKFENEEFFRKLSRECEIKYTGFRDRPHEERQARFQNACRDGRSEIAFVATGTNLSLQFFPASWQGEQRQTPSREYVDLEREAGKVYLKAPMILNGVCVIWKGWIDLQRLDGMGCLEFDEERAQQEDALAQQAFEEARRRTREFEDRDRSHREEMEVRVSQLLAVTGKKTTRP
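Doses: 20 µM compound in 1% DMSO | Material: Cerulean-labeled Runt domain protein | Amount: Each fluorescent fusion protein 100 nM | Schedule: Two 1 h room-temperature incubations shielded from light | Measured by: FRET fluorescence | Evaluation: Loss of energy transfer signal | Controls: Unlabeled CBFb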
Runt-SMMHC FRET = blocks binding of human RUNX1 Runt domain to CBFb-SMMHC. Q01196+Q13951. Cerulean-Runt/Venus-CBFb-SMMHC FRET ratio 530/480, 1 h. inhibition, % at 20 µM. actives 0.74% (n = 220,000);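 active = mean inhibition across duplicate retests at 20 µM reaching about 50%, limit read from the data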;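 also: 0% = DMSO wells and 100% = wells with excess untagged CBFb-SMMHC; inhibitors lower the FRET ratio by blocking Runt binding to CBFb-SMMHC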
proKLK7 act conf = confirmation of human kallikrein-7 zymogen activators | shares compounds with proKLK7 act | purified proKLK7, EDANS-DABCYL substrate fluorescence; scaled: vehicle 0, mature enzyme 100 | AID 686949 | activation, % at 7 µM | actives 68% (n = 3,200);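 active = activation, as change over the incubation, above the mean of all tested compounds plus 3 SD, cut at about 13% in these data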
EDANS interfere = optically interferes with EDANS-DABCYL signal, flagging KLK7 hits. shares compounds with proKLK7 act. EDANS-DABCYL substrate fluorescence interference, no enzyme, 4 h; solvent 0%, active enzyme control 100%. activation, % at 7 µM. actives 80% (n = 3,200);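 active = activation above the all-compound mean plus 3 SD, ignoring values outside control-based bounds, cut at about 4.8% in these data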;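 also: value is the 4 h activation minus the activation read at time zero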
EDANS interf = counter-screen for kallikrein-7 activators: EDANS-DABCYL interference, dose response. shares compounds with proKLK7 act. AID 720493. actives 20% (n = 250). EDANS-DABCYL peptide fluorescence interference, no enzyme. EC50, µM;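 active = compounds that raise the fluorescence signal in this interference counterscreen, with EC50 at or below 10 µM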;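 also: intact quenched peptide substrate alone read at 355 nm excitation and 520 nm emission; signal is fluorescence gain from T0 to T4 after four hours at room temperature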
* hit, by the source's call. This is a sample that favours compounds with a hit; in the whole collection about 2.9% have one here.

How did CC(=O)N1CCC2(CC1)CC(=O)c1cc(OCC(=O)N3CCCC3)ccc1O2 do in these assays?
RanGTP-Imp inh: 2; AI-2 QS mod: 4; proKLK7 act: 40*; Wee1 stabilizer: 2; Runt-SMMHC FRET: 9; proKLK7 act conf: 53*; EDANS interfere: 55*

How did CCOC(=O)NN1C(=O)c2ccccc2NC1c1ccccc1F (configuration not stated) do in these assays?
RanGTP-Imp inh: 0; AI-2 QS mod: 21; proKLK7 act: 6; Wee1 stabilizer: 2; Runt-SMMHC FRET: 5

What do the screens show for `CCSc1nc(N)c2c3c(sc2n1)CN(C)CC3`?
RanGTP-Imp inh: 5; AI-2 QS mod: -2; Wee1 stabilizer: -1; Runt-CBFb FRET: 2; Runt-SMMHC FRET: 18

Results for CC(C)Nc1ncnc2c1ncn2[C@H]1CN(Cc2ccco2)C[C@@H](CO)O1 ?
proKLK7 act: 0

What do the screens show for `CCN1C(=O)c2cccc3c(S(=O)(=O)NCc4ccccn4)ccc1c23`?
RanGTP-Imp inh: 23*; AI-2 QS mod: -14; proKLK7 act: 53*; Wee1 stabilizer: 0; Runt-CBFb FRET: -20; Runt-SMMHC FRET: 57; proKLK7 act conf: 62*; EDANS interfere: 56*

Results for CCOC(=O)CNC(=O)CSc1nc(Cc2ccccc2)nc2ccccc12 ?
RanGTP-Imp inh: -3; AI-2 QS mod: 14; proKLK7 act: 0

What do the screens show for `COc1ccc(/C=N/NC(=O)c2nnn(-c3nonc3N)c2-c2cccs2)cc1OC`?
RanGTP-Imp inh: 3; AI-2 QS mod: 27; proKLK7 act: 32*; proKLK7 act conf: 217*; EDANS interfere: 353*

Results for C=CCNC(=S)NNC(=O)c1cccn(Cc2ccc(Cl)cc2Cl)c1=O ?
RanGTP-Imp inh: 5; AI-2 QS mod: 23; proKLK7 act: 22*; Wee1 stabilizer: -3; Runt-SMMHC FRET: 4; proKLK7 act conf: 30*; EDANS interfere: 28*

How did Cc1cc(Br)ccc1OCC(=O)N1CCCCCC1 do in these assays?
RanGTP-Imp inh: 3; AI-2 QS mod: 34; proKLK7 act: 0; Wee1 stabilizer: 0; Runt-CBFb FRET: 1; Runt-SMMHC FRET: -8

How did Cn1cc([N+](=O)[O-])c(C(=O)NNC(=O)c2ccc([N+](=O)[O-])cc2Cl)n1 do in these assays?
RanGTP-Imp inh: -4; AI-2 QS mod: 29; proKLK7 act: 0; Wee1 stabilizer: -1; Runt-CBFb FRET: 0; Runt-SMMHC FRET: -2

Results for O=C(COC(=O)c1ccccc1O)NNC(=O)c1ccc(Br)cc1 ?
proKLK7 act: 4

Results for C(=N\Nc1nc2ccccc2s1)/c1ccccn1 ?
RanGTP-Imp inh: 5; AI-2 QS mod: 3; proKLK7 act: 1; Wee1 stabilizer: -4; Runt-CBFb FRET: -2; Runt-SMMHC FRET: -4

Results for Cc1cc(=O)oc2c(CN3CCN(C)CC3)c(O)c(Cl)cc12 ?
RanGTP-Imp inh: 14; AI-2 QS mod: 19; proKLK7 act: 58*; Wee1 stabilizer: -3; Runt-CBFb FRET: 97*; Runt-SMMHC FRET: 136*; proKLK7 act conf: 76*; EDANS interfere: 77*

How did COc1cc(NC(=O)c2cccs2)c(OC)cc1NC(=O)Nc1ccc(F)cc1 do in these assays?
RanGTP-Imp inh: -3; AI-2 QS mod: 2; proKLK7 act: 99*; proKLK7 act conf: 71*; EDANS interfere: 117*
